In ChEMBL document CHEMBL1255327, “Carbapenem-resistant Acinetobacter baumannii isolates from Tunisia producing the OXA-58-like carbapenem-hydrolyzing oxacillinase OXA-97” (2008):
≈ marks a conversion by molar mass, not a printed value.

Experiments:
[1] = test system: Acinetobacter baumannii; experiment: Antibacterial activity against Acinetobacter baumannii CIP7010 harboring pOXA-97 by disk diffusion method; type: functional
Summary of the method: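 Disk diffusion on Mueller-Hinton agar with β-lactam and non-β-lactam disks, per CLSI guidelines. The strain is an electroporation transformant of recipient CIP7010, with clinical isolates A1 and A2 as plasmid donors, selected on Trypticase soy agar containing 50 μg/ml ticarcillin.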

[2] = test system: Escherichia coli; experiment: Antibacterial activity against Escherichia coli TOP10 harboring pOXA-58; type: functional
[3] = Antibacterial activity against Escherichia coli DH10B; type: functional, Escherichia coli str. K-12 substr. DH10B
[4] = Antibacterial activity against Escherichia coli DH10B harboring pOXA-97; type: functional, Escherichia coli str. K-12 substr. DH10B
[5] = test system: Acinetobacter baumannii; experiment: Activity of Acinetobacter baumannii MAD beta-lactamase assessed per mg of protein at 100 uM
Summary of the method: (§1)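 Crude extracts made by sonication from A. baumannii clinical isolates and from E. coli TOP10 recombinants expressing OXA-97 or OXA-58. Specific activity measured against imipenem, meropenem, cephalothin, ceftazidime, oxacillin and benzylpenicillin, each at 100 μM final. Values are means of three independent experiments; standard deviations within 10% of means.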

[6] = test system: Escherichia coli; experiment: Antibacterial activity against Escherichia coli TOP10 harboring pOXA-97; type: functional
[7] = test system: Acinetobacter baumannii; experiment: Antibacterial activity against Acinetobacter baumannii phenotype 1 […]; type: functional
Summary of the method: (§2)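 Disk diffusion on Mueller-Hinton agar plates with β-lactam and non-β-lactam antibiotic disks, interpreted per CLSI guidelines.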

[8] = test system: Acinetobacter baumannii; experiment: Antibacterial activity against Acinetobacter baumannii CIP7010 by disk diffusion method; type: functional; summary of the method: as §2
[9] = test system: Acinetobacter baumannii; experiment: Activity of Acinetobacter baumannii phenotype 1 beta-lactamase assessed per mg of protein at 100 uM; summary of the method: as §1
[10] = test system: Acinetobacter baumannii; experiment: Antibacterial activity against Acinetobacter baumannii phenotype 2 […]; type: functional; summary of the method: as §2
[11] = test system: Escherichia coli; experiment: Activity of Escherichia coli TOP10 beta-lactamase OXA-97 assessed as specific activity per mg of protein at 100 uM; summary of the method: as §1
[12] = test system: Escherichia coli; experiment: Activity of Escherichia coli TOP10 beta-lactamase OXA-58 assessed per mg of protein at 100 uM; summary of the method: as §1
[13] = test system: Acinetobacter baumannii; experiment: Antibacterial activity against Acinetobacter baumannii MAD […]; type: functional
[14] = test system: Acinetobacter baumannii; experiment: Activity of Acinetobacter baumannii phenotype 2 beta-lactamase assessed per mg of protein at 100 uM; summary of the method: as §1
[15] = test system: Acinetobacter baumannii; experiment: Antibacterial activity against Acinetobacter baumannii phenotype 2 […] in presence of 4 ug/ml clavulanic acid; type: functional
[16] = Antibacterial activity against Escherichia coli DH10B harboring pOXA-97 in presence of 4 ug/ml clavulanic acid; type: functional, Escherichia coli str. K-12 substr. DH10B
[17] = test system: Escherichia coli; experiment: Antibacterial activity against Escherichia coli TOP10 harboring pOXA-58 in presence of 4 ug/ml clavulanic acid; type: functional
[18] = test system: Acinetobacter baumannii; experiment: Antibacterial activity against Acinetobacter baumannii CIP7010 by disk diffusion method in presence of 4 ug/ml clavulanic acid; type: functional
[19] = test system: Escherichia coli; experiment: Antibacterial activity against Escherichia coli DH10B in presence of 4 ug/ml clavulanic acid; type: functional; conditions: K-12 DH10B
[20] = test system: Acinetobacter baumannii; experiment: Antibacterial activity against Acinetobacter baumannii phenotype 1 […] in presence of 4 ug/ml clavulanic acid; type: functional
[21] = test system: Escherichia coli; experiment: Antibacterial activity against Escherichia coli TOP10 harboring pOXA-97 in presence of 4 ug/ml clavulanic acid; type: functional
[22] = test system: Acinetobacter baumannii; experiment: Antibacterial activity against Acinetobacter baumannii MAD […] in presence of 4 ug/ml clavulanic acid; type: functional

| Compound | MIC [1] [µg/mL] | MIC [2] [µg/mL] | MIC [3] [µg/mL] | MIC [4] [µg/mL] | Activity [5] [mU/mg] | MIC [6] [µg/mL] | MIC [7] [µg/mL] | MIC [8] [µg/mL] | Activity [9] [mU/mg] | MIC [10] [µg/mL] | Activity [11] [mU/mg] | Activity [12] [mU/mg] | MIC [13] [µg/mL] | also measured |
| --- | --- | --- | --- | --- | --- | --- | --- | --- | --- | --- | --- | --- | --- | --- |
| C[C@@H](O)[C@H]1C(=O)N2C(C(=O)O)=C(S[C@@H]3CN[C@H](C(=O)N(C)C)C3)[C@H](C)[C@H]12 [MEROPENEM] | 2 (≈ 5.22 µM) | 0.12 (≈ 0.313 µM) | 0.06 (≈ 0.156 µM) | 0.5 (≈ 1.3 µM) | 1.5 | 0.12 (≈ 0.313 µM) | 16 (≈ 41.7 µM) | 0.25 (≈ 0.652 µM) | 1.7 | 16 (≈ 41.7 µM) | 1 | 1 | > 64 | – |
| CC(C)(O/N=C(\C(=O)N[C@@H]1C(=O)N2C(C(=O)[O-])=C(C[n+]3ccccc3)CS[C@H]12)c1csc(N)n1)C(=O)O [CEFTAZIDIME] | 2 (≈ 3.66 µM) | 0.06 (≈ 0.11 µM) | 0.06 (≈ 0.11 µM) | 0.12 (≈ 0.22 µM) | 2 | 0.06 (≈ 0.11 µM) | > 512 | 2 (≈ 3.66 µM) | 1 | > 512 | 0.5 | 1.5 | 128 (≈ 234 µM) | – |
| CO/N=C(\C(=O)N[C@@H]1C(=O)N2C(C(=O)[O-])=C(C[N+]3(C)CCCC3)CS[C@H]12)c1csc(N)n1 [CEFEPIME] | 1 (≈ 2.08 µM) | 0.06 (≈ 0.125 µM) | 0.06 (≈ 0.125 µM) | 0.12 (≈ 0.25 µM) | – | 0.06 (≈ 0.125 µM) | 64 (≈ 133 µM) | 1 (≈ 2.08 µM) | – | 256 (≈ 533 µM) | – | – | 256 (≈ 533 µM) | – |
| Cc1onc(-c2ccccc2)c1C(=O)N[C@@H]1C(=O)N2[C@@H]1SC(C)(C)[C@@H]2C(=O)O | – | – | – | – | 230 | – | – | – | 230 | – | 220 | 210 | – | – |
| CC1(C)S[C@@H]2[C@H](NC(=O)[C@H](C(=O)O)c3ccsc3)C(=O)N2[C@H]1C(=O)O [TICARCILLIN] | > 512 | > 512 | 4 (≈ 10.4 µM) | > 512 | – | > 512 | > 512 | 4 (≈ 10.4 µM) | – | 64 (≈ 166 µM) | – | – | > 512 | – |
| C[C@H]1[C@H](NC(=O)/C(=N\OC(C)(C)C(=O)O)c2csc(N)n2)C(=O)N1S(=O)(=O)O [AZTREONAM] | 64 (≈ 147 µM) | 0.06 (≈ 0.138 µM) | 0.12 (≈ 0.276 µM) | 0.06 (≈ 0.138 µM) | – | 0.12 (≈ 0.276 µM) | 128 (≈ 294 µM) | 64 (≈ 147 µM) | – | 128 (≈ 294 µM) | – | – | 32 (≈ 73.5 µM) | – |
| CC1(C)S[C@@H]2[C@H](NC(=O)Cc3ccccc3)C(=O)N2[C@H]1C(=O)O | – | – | – | – | 170 | – | – | – | 220 | – | 220 | 150 | – | Activity [14]: 210 mU/mg |
| CC1(C)S[C@@H]2[C@H](NC(=O)[C@H](N)c3ccccc3)C(=O)N2[C@H]1C(=O)O [AMPICILLIN] | – | > 512 | 4 (≈ 11.4 µM) | > 512 | – | > 512 | > 512 | > 512 | – | > 512 | – | – | > 512 | MIC [15]: > 512 µg/mL; MIC [16]: 128 µg/mL; MIC [17]: 128 µg/mL; MIC [18]: 512 µg/mL; MIC [19]: 4 µg/mL; MIC [20]: > 512 µg/mL; MIC [21]: 128 µg/mL; MIC [22]: > 512 µg/mL |
| C[C@@H](O)[C@H]1C(=O)N2C(C(=O)O)=C(SCCNC=N)C[C@H]12 [IMIPENEM ANHYDROUS] | 2 (≈ 6.68 µM) | 2 (≈ 6.68 µM) | 0.06 (≈ 0.2 µM) | 1 (≈ 3.34 µM) | 4.5 | 2 (≈ 6.68 µM) | 32 (≈ 107 µM) | 0.25 (≈ 0.835 µM) | 5.2 | 16 (≈ 53.4 µM) | 4 | 3 | 32 (≈ 107 µM) | – |
| CC(=O)OCC1=C(C(=O)O)N2C(=O)[C@@H](NC(=O)Cc3cccs3)[C@H]2SC1 | – | – | – | – | 15 | – | – | – | 20 | – | 20 | 15 | – | Activity [14]: 10 mU/mg |
